Experiments:
SK-MES-1 = test: Antitumor against human SK-MES1 cells after 72 hrs by MTT assay; type: functional, cell-based; conditions: SK-MES-1, 72 h
Outline: (§1)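 Cells seeded at 50,000 cells/mL and treated one day later for 3 days with compound at 0 up to 100 µM, with DMSO at 1% final. Untreated cells served as controls. Growth was read by MTT reduction, in sextuplicate. IC50 is the concentration giving 50% growth reduction. Media: AGS in Ham F-12; MRC-5, SK-MES-1 and J82 in MEM; all with 10% FBS at 37 °C and 5% CO2.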

MRC5 = test: Cytotoxicity against human MRC5 cells after 72 hrs by MTT assay; type: cell-based; conditions: MRC5, 72 h; outline: as §1
HL-60 = test: Antitumor against human HL60 cells after 72 hrs by MTT assay; type: functional, cell-based; conditions: HL-60, 72 h
Outline: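 HL-60 leukemia cells kept in RPMI with 1 mM pyruvate and 10% heat-inactivated FBS at 37 °C and 5% CO2. They were plated at 50,000 cells/mL and exposed from day 1 for 3 days to compound at 0 up to 100 µM, with DMSO at 1% final. Untreated cells served as controls. Readout was MTT reduction in sextuplicate. IC50 is 50% growth reduction.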

AGS = test: Antitumor against human AGS cells after 72 hrs by MTT assay; type: functional, cell-based; outline: as §1
J82 = test: Antitumor against human J82 cells after 72 hrs by MTT assay; type: functional, cell-based; conditions: J82, 72 h; outline: as §1

Compound	IC50 (SK-MES-1) [µM]	IC50 (HL-60) [µM]	IC50 (AGS) [µM]	IC50 (MRC5) [µM]	IC50 (J82) [µM]
O=C1C(Cl)=C(OCCOCCOC2=C(Cl)C(=O)c3ccccc3C2=O)C(=O)c2ccccc21	16.1	1.9	11	7.3	26.6
O=C1C(Cl)=C(OCCOCCOCCOCCOC2=C(Cl)C(=O)c3ccccc3C2=O)C(=O)c2ccccc21	12.2	89.5	54.8	55.8	33.9
COCCOC1=C(Cl)C(=O)c2ccccc2C1=O	16.7	1.7	9.9	3.5	19.4
O=C1C2=C(OCCOCCOCCO2)C(=O)c2ccccc21	7.9	2.6	17.5	10.1	19.8
O=C1C2=C(OCCOCCO2)C(=O)c2ccccc21	16.4	21.4	63.2	95.2	39.6
O=C1C2=C(OCCO2)C(=O)c2ccccc21	8.3	20.1	19.5	22.9	22.3
COC1=C(Cl)C(=O)c2ccccc2C1=O	11.5	1.8	9.1	3.5	10.1

Stronger by IC50 (SK-MES-1), values ahead:

IC50 (SK-MES-1) [µM]	IC50 (HL-60) [µM]	IC50 (AGS) [µM]	Compound	IC50 (MRC5) [µM]	IC50 (J82) [µM]
7.1	1.3	5.2	O=C1C(Cl)=C(OCCOCCOCCOC2=C(Cl)C(=O)c3ccccc3C2=O)C(=O)c2ccccc21	4	8.6
5.3	8.9	9.1	COC1=C(OC)C(=O)c2ccccc2C1=O	7.2	16.1
2.5	0.8	0.36	COc1cc([C@@H]2c3cc4c(cc3[C@@H](O[C@@H]3O[C@@H]5CO[C@@H](C)O[C@H]5[C@H](O)[C@H]3O)[C@H]3COC(=O)[C@H]23)OCO4)cc(OC)c1O [ETOPOSIDE]	3.9	2.8

From ChEMBL document CHEMBL1142417, “Studies on quinones. Part 43: Synthesis and cytotoxic evaluation of polyoxyethylene-containing 1,4-naphthoquinones” (Bioorg Med Chem, 2008)
